# High-throughput results: PubChem, several laboratories
# SIAE primary: human SIAE inhibitors, primary screen, biochemical, fluorescence polarization, FP-Rh probe, 1536-well HTS; Sialate O-acetylesterase (Homo sapiens), Q9HAT2; SIAE FP-Rh probe binding; inhibition, % at 9.66 µM; 370,000 compounds, 0.69% hits; AID 1053197, 2014;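 active = inhibition above a cutoff: mean of compounds within the control limits plus 3 SD of those, cut at about 17% in these data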;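 also: 0% = plate median of compound wells and 100% = probe without SIAE protein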
# TCR-CD3 inh: inhibitors of human TCR-CD3 interaction, primary screen, biochemical, fluorescence, TAMRA-labeled TCR probe | T-cell receptor (TCR) | inhibition, % at 9.4 µM | 360,000 compounds, 0.37% hits | AID 651800, 2012; in the data active = inhibition above about 19%;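 also: recombinant mutant TCR 2C K166C tagged with TAMRA read by polarization; 0% = receptor in buffer alone and 100% = receptor with positive control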
# ARNT-TACC3 inh: disruptors of ARNT/TACC3 protein interaction, primary screen, biochemical, AlphaScreen, single concentration. Transforming acidic coiled-coil-containing protein 3 (Homo sapiens), Q9Y6A5. AlphaScreen His-ARNT PAS-B/GST-TACC3 binding, luminescence; TACC3 fragment carries E629A point mutation. inhibition, % at 9.99 µM. 390,000 compounds, 0.66% hits;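 active = mean inhibition of replicates at least 50% and at least half of replicates each reaching 50%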;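 also: 0% = complete ARNT plus TACC3 wells and 100% = ARNT alone without TACC3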
# mABHD4 FP: ABHD4 inhibitors, primary screen, biochemical, fluorescence polarization, mouse | (Lyso)-N-acylphosphatidylethanolamine lipase (Mus musculus), Q8VD66 | purified mABHD4, FP-Rh probe fluorescence polarization | inhibition, % at 8.92 µM | 370,000 compounds, 0.54% hits;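 active = inhibition exceeding the mean over every tested compound plus 3 SD, cut at about 30% in these data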;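 also: 0% = plate median of compound wells and 100% = S159A mutant with DMSO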
# Target sequence (Q8VD66 whole entry, looked up): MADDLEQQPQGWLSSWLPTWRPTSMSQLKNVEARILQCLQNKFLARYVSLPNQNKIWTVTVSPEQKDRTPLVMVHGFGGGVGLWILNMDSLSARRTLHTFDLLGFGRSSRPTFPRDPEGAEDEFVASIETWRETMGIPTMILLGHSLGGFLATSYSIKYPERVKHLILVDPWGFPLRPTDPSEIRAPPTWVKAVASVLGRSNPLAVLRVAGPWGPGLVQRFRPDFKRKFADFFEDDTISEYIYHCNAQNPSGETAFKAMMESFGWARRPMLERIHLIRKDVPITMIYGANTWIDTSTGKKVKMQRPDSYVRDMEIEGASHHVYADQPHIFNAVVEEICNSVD
#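 System: mouse ABHD4 enzyme, wild type / Medium: HEPES pH 7.0, NaCl, Pluronic buffer / Reagent: FP-Rh activity-based fluorescent probe / Control set: S159A mutant high control, sample median low control / Detection: fluorescence polarization with parallel and perpendicular emission, 525/598 nm / Schedule: 45 min + 60 min at 25 °C / Compound dosing: 8.92 µM, single dose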
# HTRA1 inhibitor: HTRA1 serine protease inhibitors, primary screen, biochemical, fluorescence polarization, HTS; AID 504803, 2011; inhibition, % at 5.96 µM; 340,000 compounds, 0.5% hits; recombinant HTRA1, FP-rhodamine activity-based probe; in the data active = inhibition above about 36%;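 also: 0% = enzyme with DMSO and 100% = wells lacking enzyme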
# SIAE confirm: human SIAE inhibitors, retest, confirmation, biochemical, fluorescence polarization, FP-Rh probe, triplicate | 2,300 compounds, 13% hits | shares compounds with SIAE primary | SIAE FP-Rh activity-based probe | inhibition, % at 9.66 µM;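 active = mean inhibition of the replicates above the hit cutoff set in the primary screen, cut at about 17% in these data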;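 also: 0% = SIAE with DMSO and probe and 100% = probe without SIAE; inhibitors lower polarization as more probe stays unbound to SIAE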
# An asterisk follows results filed as active; · = not tested or not shown. Shown are actives, neighbours in structure and some others; about 1.8% of the full set was active somewhere.
SMILES,SIAE primary,TCR-CD3 inh,ARNT-TACC3 inh,mABHD4 FP,HTRA1 inhibitor,SIAE confirm
O=C(O)c1cc(S(=O)(=O)Nc2ccccc2C(=O)O)ccc1O,14,-2,-3,6,-1,·
COc1ccc(/C=N\NC(=O)/C(=C\Nc2nccc(C)n2)NC(=O)c2ccccc2)cc1,0,-2,3,14,-8,·
CCOC(=O)c1sc(Nc2nc3cc4c(cc3s2)OCO4)cc1C,19*,-10,-2,0,8,7
Cc1nccn1-c1ccc(NC(=O)[C@@H](Cc2ccccc2)NC(=O)[C@H]2O[C@@H](n3ccc(=O)[nH]c3=O)[C@H](O)[C@@H]2O)cc1,54*,4,·,-19,·,44*
COc1ccc(S(=O)(=O)Nc2ccc3c(c2)C(=O)N([C@H](C)CO)C[C@@H](C)[C@@H](CN(C)C(=O)NC2CCCCC2)O3)cc1,·,·,-8,·,·,·
COc1ccccc1NC(=O)N(C)C[C@H]1OCc2ccccc2-c2ccccc2C(=O)N([C@@H](C)CO)C[C@H]1C,·,·,-2,·,·,·
O=c1[nH]c2cc3c(cc2cc1CN(Cc1ccc2c(c1)OCO2)Cc1nnnn1CC1CCCO1)OCO3 (configuration not stated),59*,0,-6,-1,-1,-6
CCc1ccc(CNC(=O)CCS(=O)(=O)Cc2ccccc2F)cc1,20*,0,-5,-7,-7,4
C[C@@H]1CN([C@H](C)CO)C(=O)c2cccc(NC(=O)c3ccc(-c4nccs4)cc3)c2O[C@@H]1CN(C)Cc1ccncc1,·,·,-1,·,·,·
O=C1CCCN1c1ccc(S(=O)(=O)N2CCC(c3ccccc3)CC2)cc1,22*,-4,3,-4,-1,-2
OCCNc1nc(Nc2cccc(O)c2)nc2ccccc12,9,9,-5,-5,2,·
O=C1OC(Nc2ncccn2)c2ccccc21 (configuration not stated),-1,6,-12,-3,2,·
N#C/C(=C\c1cccnc1)C(=O)Nc1ccccc1,2,4,3,-4,0,·
Cc1ccc(S(=O)(=O)Cc2ccc(C(=O)NCc3cccs3)o2)cc1,69*,-2,3,-1,5,-11
CN1C(=O)/C(=C/c2ccc(-c3ccccc3[N+](=O)[O-])o2)SC1=Nc1ccc(Cl)c(C(=O)O)c1,19*,8,16,17,10,15
CCN(CC(=O)NCc1cccs1)CC(=O)Nc1ccc(C(N)=O)cc1,2,11,8,9,2,·
CC(C)(C)OC(=O)N1CCN(C(=O)Nc2ccc3c(c2)OCCO3)CC1,18*,-5,2,-2,2,1
N#Cc1ccc(-c2ccc3c(c2)[C@@H]2[C@@H](CCN2C(=O)c2ccc4c(c2)OCO4)[C@H](CO)N3)cc1,·,·,-4,·,·,·
COc1ccc(N2CCN(C(=O)CN3CCN(c4nc(-c5ccc(F)cc5)cs4)CC3)CC2)cc1,28*,5,8,-1,5,6
C[C@@H]1CN(c2ccc(N3CCNC[C@@H]3C)cc2C#N)CCN1Cc1ccccc1,20*,7,·,10,·,3
CO[C@@H]1CN(C)C(=O)c2cc(NS(=O)(=O)c3ccccc3)ccc2OC[C@H](C)N(Cc2ccccn2)C[C@H]1C,·,·,-2,·,·,·
O=C(CSc1nc2ccccc2o1)N1N=C(c2cccs2)CC1c1ccc(F)cc1 (configuration not stated),20*,3,3,-6,-2,-5
CCN(CC)S(=O)(=O)c1cccc(C(=O)N/N=C/c2cccc(O)c2O)c1,27*,9,11,16,14,-7
C[C@@H]1CN([C@@H](C)CO)C(=O)c2cc(C#CCN(C)C)cnc2O[C@@H]1CN(C)Cc1ccncc1,·,·,7,·,·,·
CC(Sc1nc(-c2ccccc2)c(-c2ccccc2)[nH]1)C(=O)NCC1CCCO1 (configuration not stated),21*,-1,·,4,-6,-2
SMILES,SIAE primary,TCR-CD3 inh,ARNT-TACC3 inh,mABHD4 FP,HTRA1 inhibitor,SIAE confirm
C[C@@H]1CN([C@@H](C)CO)C(=O)c2cc(NC(=O)CCCN(C)C)ccc2O[C@@H](C)CCCCO[C@@H]1CN(C)C(=O)NC1CCCCC1,·,·,-4,·,·,·
Cc1c(C(=O)Nc2ccccc2)c2ccc(C(F)(F)F)cc2n1O,25*,4,·,-5,·,29*
COc1ccc(/C=N/Nc2nc(C)cc(-c3ccccc3)n2)cc1OC,-1,-5,4,4,-8,·
Cc1cccc(-c2n[nH]c(=S)n2/N=C/C=C/c2ccco2)c1,5,14,6,22,33,·
COc1ccc(C2CC(C)(c3ccc(OC)cc3)Nc3ccccc3N2)cc1 (configuration not stated),17*,-9,9,-3,-4,2
C[C@@H]1CCCCO[C@@H](CN(C)Cc2ccc3c(c2)OCO3)[C@@H](C)CN([C@H](C)CO)C(=O)c2cc(NC(=O)CCCN(C)C)ccc2O1,·,·,4,·,·,·
CN1C(=O)c2cc(NC(=O)c3cnccn3)ccc2OC[C@@H]2O[C@@H](CC(=O)O)CC[C@@H]21,·,·,6,·,·,·
C[C@H]1CN([C@@H](C)CO)C(=O)c2cc(NC(=O)C3CC3)ccc2O[C@@H]1CN(C)S(=O)(=O)c1cccs1,·,·,-11,·,·,·
C[C@@H]1CN([C@@H](C)CO)C(=O)c2cccc(NC(=O)C3CCOCC3)c2O[C@H]1CN(C)S(C)(=O)=O,·,·,5,·,·,·
C[C@H](CO)N1C[C@H](C)[C@H](CN(C)C(=O)C2CC2)Oc2cc(Br)ccc2S1(=O)=O,·,·,-2,·,·,·
CO[C@H]1CN(C)C(=O)c2cc(NC(=O)C3CCOCC3)ccc2OC[C@@H](C)N(Cc2nccs2)C[C@H]1C,·,·,-11,·,·,·
Cc1cc(C)nc(SCCS(=O)(=O)Cc2ccc(Cl)cc2)n1,20*,3,-11,1,-5,-3
C[C@@H]1CN([C@@H](C)CO)C(=O)c2cccc(NS(=O)(=O)c3ccccc3)c2O[C@H]1CN(C)S(=O)(=O)c1ccc(Cl)cc1,·,·,-8,·,·,·
CCOC(=O)/C(=C\c1c[nH]c2ccccc12)NC(C)=O,18*,-9,0,5,2,4
C[C@@H]1CN([C@H](C)CO)C(=O)c2cccc(NS(C)(=O)=O)c2O[C@H]1CN(C)Cc1ccncc1,·,·,-2,·,·,·
CC(C)(O)C#Cc1ccc([C@@H]2[C@@H](CO)N3CCCCN(C(=O)c4cccc(F)c4)C[C@@H]23)cc1,·,·,-1,·,·,·
CCC(=O)N(C)C[C@@H]1Oc2cc(-c3ccccc3OC)ccc2S(=O)(=O)N([C@H](C)CO)C[C@@H]1C,·,·,0,·,·,·
COc1ccc(OC)c2c1C(=O)c1ccccc1C2=O,24*,-6,·,17,·,10
O=C(Nc1nc(-c2ccccc2)cs1)c1cccs1,-20,6,-3,-20,-43,·
COc1ccc(CN(C)C[C@@H]2Oc3c(NC(=O)NC4CCCCC4)cccc3C(=O)N([C@H](C)CO)C[C@H]2C)cc1,·,·,7,·,·,·
